Measurements from different studies.
Each line is one published result; the experiments were not run side by side.
Observed: metabolic stability
Species: human
Matrix: liver microsomes

CN(c1ccc(F)cc1)c1c(-c2cccc(F)n2)nc2ccccn12 — microsomal CLint (3 µM, pH 7.4): 170 µL/min/mg
CN(C)C(=N)N=C(N)N — microsomal CLint: 1.5 µL/min/mg
CN1CCN(c2nc(-c3ccccn3)nc3ccccc23)CC1 — microsomal CLint: < 1 µL/min/mg
Cc1cc(Nc2ccnc3ccc(-c4ccc(S(=O)(=O)N5CCOCC5)cc4)cc23)on1 — microsomal CLint: 69.8 µL/min/mg
COc1ccc(-c2c(C)[nH]c3cc(OC)c(Cl)cc3c2=O)cc1 — microsomal CLint (1 µM): < 7 µL/min/mg
Fc1ccc(Nc2c(-c3ccccn3)nc3ccccn23)c(F)c1 — microsomal CLint (3 µM, pH 7.4): 96 µL/min/mg
O=C(N[C@H](Cc1ccccc1)C(=O)Nc1ccccc1N1CCS(=O)(=O)CC1)c1ccccc1F — microsomal CLint (2 µM, 40 min, pH 7.4): 1110 µL/min/mg
COc1cc2[nH]c(C)c(-c3ccc(C)cc3)c(=O)c2cc1Cl — microsomal CLint (1 µM): 21 µL/min/mg
c1ccc(-c2nc(N3CCCC3)c3ccccc3n2)nc1 — microsomal CLint: 62 µL/min/mg
O=S(=O)(c1ccc(-c2ccc3nccc(Nc4ccccc4)c3c2)cc1)N1CCOCC1 — microsomal CLint: 71.3 µL/min/mg
O=C(O)C1CCN(c2nc(-c3ccccn3)nc3ccccc23)C1 (stereo not shown) — microsomal CLint: 9 µL/min/mg
C[C@H](N)c1cc(Cl)ccc1Cn1c(=S)[nH]c(=O)c2[nH]ccc21 — microsomal CLint: < 3 µL/min/mg
Clc1cccc(-c2c(-c3ccccn3)nc3n2CCC3)c1 — microsomal CLint (3 µM, pH 7.4): 140 µL/min/mg
COc1cc2[nH]c(C)c(-c3ccc(N(C)C)cc3)c(=O)c2cc1Cl — microsomal CLint (1 µM): 15 µL/min/mg
O=S(=O)(c1ccc(-c2ccc3nccc(Nc4cnccn4)c3c2)cc1)N1CCOCC1 — microsomal CLint: 115 µL/min/mg
FC(F)(F)c1ccccc1-c1nc(N2CCC(c3ccccn3)C2)c2ccccc2n1 (stereo not shown) — microsomal CLint: 199 µL/min/mg
CCOC(=O)c1c(-c2cccc(Cl)c2)[nH]c2cc(OC)c(F)cc2c1=O — microsomal CLint (19.8 µM, pH 7.4): < 4 µL/min/mg
Cc1cnnc(Nc2ccnc3ccc(-c4ccc(S(=O)(=O)N5CCOCC5)cc4)cc23)c1 — microsomal CLint: 126 µL/min/mg
O=C(Nc1ccnc(C(F)(F)F)c1)Nc1cccc2c1OC(F)(F)O2 — microsomal CLint: 14 µL/min/mg
CCn1nccc1Nc1ccnc2ccc(-c3ccc(S(=O)(=O)N4CCOCC4)cc3)cc12 — microsomal CLint: 134 µL/min/mg
Cc1cc(Nc2ccc(C(F)(F)F)cc2)n2nc(C(C)(F)F)nc2n1 — microsomal CLint (1 µM, pH 7.4): < 6 µL/min/mg
COc1cc2[nH]c(C)c(-c3ccc(C(F)(F)F)cc3)c(=O)c2cc1Cl — microsomal CLint (1 µM): < 7 µL/min/mg
Cc1cccc(CNc2nc(-c3ccccn3)nc3ccccc23)n1 — microsomal CLint: 63 µL/min/mg
Cc1cc(Nc2ccc(S(F)(F)(F)(F)F)cc2)n2nc(C(C)(F)F)nc2n1 — microsomal CLint (1 µM, pH 7.4): < 6 µL/min/mg
c1ccc(-c2nc3n(c2-c2cccnc2)CCC3)nc1 — microsomal CLint (3 µM, pH 7.4): 24 µL/min/mg
CCn1ncc2c(N3CCC(c4ccccn4)C3)nc(-c3ccccn3)nc21 (stereo not shown) — microsomal CLint: < 1 µL/min/mg
C[C@H](C(=O)N[C@@H]1COc2ccccc2[C@H]1S(C)(=O)=O)c1ccc(F)cc1 — microsomal CLint (1 µM): 2 µL/min/mg
NC(=O)c1cccc(-c2nc(N3CCC(c4ccccn4)C3)c3ccccc3n2)c1 (stereo not shown) — microsomal CLint: 111 µL/min/mg
COc1cc2[nH]c(C)c(-c3ccc(N(C)C)nc3)c(=O)c2cc1Cl — microsomal CLint (1 µM): 20 µL/min/mg
COc1ccc2nc(-c3cc(N(C)C)ccn3)c(Nc3ccc(F)cc3)n2c1 — microsomal CLint (3 µM, pH 7.4): 120 µL/min/mg
COc1cc2[nH]c(C)c(-c3ccc(-c4ccccc4)cc3)c(=O)c2cc1Cl — microsomal CLint (1 µM): 14 µL/min/mg
C[C@H](C(=O)NC1Cc2ccccc2C1)c1ccc(F)cc1 — microsomal CLint (1 µM, 1 h): 120 µL/min/mg
Fc1ccc(Nc2c(Cn3cccn3)nc3ccccn23)cc1 — microsomal CLint (3 µM, pH 7.4): 45 µL/min/mg
O=S(=O)(c1ccc(-c2ccc3nccc(Nc4ccncc4)c3c2)cc1)N1CCOCC1 — microsomal CLint: 82.4 µL/min/mg
COc1cc2[nH]c(C)c(-c3ccccc3C)c(=O)c2cc1Cl — microsomal CLint (1 µM): 25 µL/min/mg
Fc1ccc(Nc2c(-c3cccc(F)n3)nc3ccccn23)cc1 — microsomal CLint (3 µM, pH 7.4): 130 µL/min/mg
Fc1cccc(F)c1-c1nc(N2CCC(c3ccccn3)C2)c2ccccc2n1 (stereo not shown) — microsomal CLint: 114 µL/min/mg
Fc1ccc(N(CC2CC2)c2c(-c3ccccn3)nc3ccccn23)cc1 — microsomal CLint (3 µM, pH 7.4): 110 µL/min/mg
O=S(=O)(c1ccc(-c2ccc3nccc(Nc4ccc5[nH]nnc5c4)c3c2)cc1)N1CCOCC1 — microsomal CLint: 52 µL/min/mg
COc1cc2[nH]c(C)c(-c3ccc(OC(F)(F)F)cc3)c(=O)c2cc1Cl — microsomal CLint (1 µM): < 7 µL/min/mg
